From ChEMBL document CHEMBL4138242, “Synthesis and antibacterial evaluation of novel cationic chalcone derivatives possessing broad spectrum antibacterial activity” (Eur J Med Chem, 2018)
The source made the active and inactive calls. No cut-off for these calls is given here.

Experiments:
[1] = Hemolytic activity in sheep RBC after 1 hr; format: ADME, cell-based, Ovis aries, Erythrocyte; details: sheep red blood cells (erythrocytes)
Procedure, shortened: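 Sheep red blood cells (150 µL suspension) mixed with 50 µL of compound dilutions (5120-10 µg/mL), 1 h at 37 °C, then centrifuged. Supernatant read at 540 nm. Percent hemolysis calculated relative to RBC-only control (0%) and 0.1% Triton X-100 (100%).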

[2] = system: Klebsiella pneumoniae; assay: Antibacterial activity against drug-resistant carbapenemase producing Klebsiella pneumoniae clinical isolate KP-14-4 after 16 to 20 hrs by broth microdilution method; format: functional
Procedure, shortened: (§1)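 CLSI broth microdilution in Mueller-Hinton broth. A 4-6 h culture was diluted to about 10⁶ CFU/mL and mixed 1:1 with compound dilutions prepared at 256 to 0.5 µg/mL from aqueous stocks. Plates were incubated at 37 °C for 16-20 h and read visually for MIC. Each concentration was run in duplicate, and the experiment was repeated at least twice. Vancomycin and meropenem were comparators.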

[3] = system: Staphylococcus aureus; assay: Bactericidal activity against methicillin-resistant Staphylococcus aureus in presence of 50% sheep blood after 20 to 24 hrs; format: functional; details: read-out: MBC99.9
Procedure, shortened: (§2)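 MRSA at 10⁵ CFU/mL in 50% MHB plus 50% sheep serum, plasma or defibrinated blood; serum and plasma were obtained by centrifugation at 3,500 rpm for 10 min. Aqueous dilutions prepared at 512-4 µg/mL were added 1:3 to the suspension and incubated for 20-24 h at 37 °C. Well contents (20 µL) were plated on MHA for 20-24 h, and MBC was the concentration giving no colonies.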

[4] = system: Staphylococcus aureus; assay: Disruption of 24 hrs cultured Staphylococcus aureus ATCC 29213 biofilm assessed as cell viability in biofilm at 8 ug/ml after 24 hrs by crystal violet staining-based assay (reference value: 15.96 log10CFU/ml); format: functional
[5] = system: Klebsiella pneumoniae; assay: Antibacterial activity against drug-resistant carbapenemase producing Klebsiella pneumoniae clinical isolate KP-14-45 after 16 to 20 hrs by broth microdilution method; format: functional; procedure, shortened: as §1
[6] = system: Escherichia coli; assay: Antibacterial activity against drug-resistant NDM1 producing Escherichia coli clinical isolate EC-14-54 after 16 to 20 hrs by broth microdilution method; format: functional; procedure, shortened: as §1
[7] = system: Klebsiella pneumoniae; assay: Antibacterial activity against drug-resistant carbapenemase producing Klebsiella pneumoniae clinical isolate EC-13-23 after 16 to 20 hrs by broth microdilution method; format: functional; procedure, shortened: as §1
[8] = system: Staphylococcus aureus; assay: Antibacterial activity against methicillin-resistant Staphylococcus aureus clinical isolate 1-may after 16 to 20 hrs by broth microdilution method; format: functional; procedure, shortened: as §1
[9] = system: Escherichia coli; assay: Antibacterial activity against drug-resistant NDM1 producing Escherichia coli clinical isolate SM-15-84 after 16 to 20 hrs by broth microdilution method; format: functional; procedure, shortened: as §1
[10] = system: Klebsiella pneumoniae; assay: Antibacterial activity against drug-resistant carbapenemase producing Klebsiella pneumoniae clinical isolate KP-14-1 after 16 to 20 hrs by broth microdilution method; format: functional; procedure, shortened: as §1
[11] = system: Staphylococcus aureus; assay: Antibacterial activity against methicillin-resistant Staphylococcus aureus clinical isolate 1104060 after 16 to 20 hrs by broth microdilution method; format: functional; procedure, shortened: as §1
[12] = system: Staphylococcus aureus; assay: Antibacterial activity against methicillin-resistant Staphylococcus aureus clinical isolate 0906202 after 16 to 20 hrs by broth microdilution method; format: functional; procedure, shortened: as §1
[13] = system: Klebsiella pneumoniae; assay: Antibacterial activity against drug-resistant carbapenemase producing Klebsiella pneumoniae clinical isolate KP-14-18 after 16 to 20 hrs by broth microdilution method; format: functional; procedure, shortened: as §1
[14] = system: Staphylococcus aureus; assay: Antibacterial activity against methicillin-resistant Staphylococcus aureus clinical isolate 1105183 cono7 after 16 to 20 hrs by broth microdilution method; format: functional; procedure, shortened: as §1
[15] = system: Staphylococcus aureus; assay: Disruption of 24 hrs cultured Staphylococcus aureus ATCC 29213 biofilm assessed as cell viability in biofilm at 64 ug/ml after 24 hrs by crystal violet staining-based assay (reference value: 15.96 log10CFU/ml); format: functional
[16] = system: Staphylococcus aureus; assay: Ratio of MBC99.9 for methicillin-resistant Staphylococcus aureus in presence of 50% sheep serum to MBC99.9 for methicillin-resistant Staphylococcus aureus ATCC 29213 in presence of 50% sheep plasma; format: functional; procedure, shortened: as §2
[17] = system: Escherichia coli; assay: Antibacterial activity against drug-resistant NDM1 producing Escherichia coli clinical isolate CF-13-61 after 16 to 20 hrs by broth microdilution method; format: functional; procedure, shortened: as §1
[18] = system: Staphylococcus aureus; assay: Disruption of 24 hrs cultured Staphylococcus aureus ATCC 29213 biofilm assessed as cell viability in biofilm at 128 ug/ml after 24 hrs by crystal violet staining-based assay (reference value: 15.96 log10CFU/ml); format: functional
[19] = system: Staphylococcus aureus; assay: Antibacterial activity against methicillin-resistant Staphylococcus aureus clinical isolate 0831010 after 16 to 20 hrs by broth microdilution method; format: functional; procedure, shortened: as §1
[20] = system: Staphylococcus aureus; assay: Disruption of 24 hrs cultured Staphylococcus aureus ATCC 29213 biofilm assessed as cell viability in biofilm at 16 ug/ml after 24 hrs by crystal violet staining-based assay (reference value: 15.96 log10CFU/ml); format: functional
[21] = system: Escherichia coli; assay: Antibacterial activity against Escherichia coli ATCC 25922 after 16 to 20 hrs by broth microdilution method; format: functional
Procedure, shortened: (§3)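 Broth microdilution per CLSI. Bacteria grown 4-6 h (about 10⁸ CFU/mL), then diluted to about 10⁶ CFU/mL. Medium: Mueller-Hinton broth, except Luria-Bertani broth for E. coli. Compounds in sterile water, twofold series 256-0.5 µg/mL, mixed 1:1 with inoculum, 37 °C for 16-20 h. MIC is the lowest concentration without visible growth. Duplicate wells; experiment repeated at least twice.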

[22] = system: Escherichia coli; assay: Antibacterial activity against drug-resistant NDM1 producing Escherichia coli clinical isolate Ecl-14-56 after 16 to 20 hrs by broth microdilution method; format: functional; procedure, shortened: as §1
[23] = system: Staphylococcus aureus; assay: Disruption of 24 hrs cultured Staphylococcus aureus ATCC 29213 biofilm assessed as cell viability in biofilm at 2 ug/ml after 24 hrs by crystal violet staining-based assay (reference value: 15.96 log10CFU/ml); format: functional
[24] = system: Staphylococcus aureus; assay: Bactericidal activity against methicillin-resistant Staphylococcus aureus in presence of 50% sheep serum after 20 to 24 hrs; format: functional; details: read-out: MBC99.9; procedure, shortened: as §2
[25] = system: Staphylococcus aureus; assay: Induction of cytoplasmic membrane depolarization in Staphylococcus aureus ATCC 29213 at 10 to 20 ug/ml measured every 2 mins for 12 mins by DiSC35 dye-based fluorescence assay; format: functional, organism-based
Procedure, shortened: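 Mid-log cells (~10⁸ CFU/mL) were suspended in PBS (S. aureus) or HEPES/glucose/KCl with EDTA (E. coli). They were preloaded with DiSC3(5) for 30 min (S. aureus) or 40 min (E. coli), and baseline fluorescence was read for 8 min. Compound was added to 20 µg/mL final, and fluorescence (ex 622/em 670 nm) was read every 2 min for 12 min. Water served as control.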

[26] = system: Escherichia coli; assay: Antibacterial activity against drug-resistant NDM1 producing Escherichia coli clinical isolate EA-14-61 after 16 to 20 hrs by broth microdilution method; format: functional; procedure, shortened: as §1
[27] = system: Enterococcus faecalis; assay: Antibacterial activity against Enterococcus faecalis ATCC 29212 after 16 to 20 hrs by broth microdilution method; format: functional; procedure, shortened: as §3
[28] = system: Salmonella enterica; assay: Antibacterial activity against Salmonella enterica ATCC 13076 after 16 to 20 hrs by broth microdilution method; format: functional; procedure, shortened: as §3
[29] = system: Staphylococcus aureus; assay: Antibacterial activity against methicillin-resistant Staphylococcus aureus clinical isolate 20131012632sau after 16 to 20 hrs by broth microdilution method; format: functional; procedure, shortened: as §1

CCCCCCCC[N+](C)(C)CC(=O)Nc1ccc(C(=O)/C=C/c2ccccc2F)cc1.[Cl-]
HC50 at 1 h [1]: 137 µg/mL | MIC [2]: 4 µg/mL | MBC [3]: 128 µg/mL | Activity [4]: 11.696 log10CFU/ml | MIC [5]: 8 µg/mL | MIC [6]: 16 µg/mL | MIC [7]: 4 µg/mL | MIC [8]: 1 µg/mL | MIC [9]: 16 µg/mL | MIC [10]: 8 µg/mL | MIC [11]: 8 µg/mL | MIC [12]: 4 µg/mL | MIC [13]: 16 µg/mL | MIC [14]: 1 µg/mL | Activity [15]: 9.41 log10CFU/ml | Ratio [16]: 2 | MIC [17]: 4 µg/mL | Activity [18]: 8.95 log10CFU/ml | MIC [19]: 0.5 µg/mL | Activity [20]: 10.95 log10CFU/ml | MIC [21]: 2 µg/mL | MIC [22]: 4 µg/mL | Activity [23]: 13.93 log10CFU/ml | MBC [24]: 32 µg/mL | Activity [25]: Active | MIC [26]: 4 µg/mL | MIC [27]: 1 µg/mL | MIC [28]: 4 µg/mL | MIC [29]: 2 µg/mL
